Source: PMC12166265 (Clinical Pharmacology and Therapeutics, 2025)
Where two headings read alike, the source gives them in different places.

Assays:
BCRP [1] = target: T1, BCRP (Homo sapiens, UniProt Q9UNQ0); assay type: cell-based; details: for Uptake in BCRP-expressing HEK293 cells compared to same cell line with Ko143: 10 μM and 30 μM, 30 min; for BCRP substrate classification: HEK293 BCRP cells
T1 sequence (Q9UNQ0 1-655): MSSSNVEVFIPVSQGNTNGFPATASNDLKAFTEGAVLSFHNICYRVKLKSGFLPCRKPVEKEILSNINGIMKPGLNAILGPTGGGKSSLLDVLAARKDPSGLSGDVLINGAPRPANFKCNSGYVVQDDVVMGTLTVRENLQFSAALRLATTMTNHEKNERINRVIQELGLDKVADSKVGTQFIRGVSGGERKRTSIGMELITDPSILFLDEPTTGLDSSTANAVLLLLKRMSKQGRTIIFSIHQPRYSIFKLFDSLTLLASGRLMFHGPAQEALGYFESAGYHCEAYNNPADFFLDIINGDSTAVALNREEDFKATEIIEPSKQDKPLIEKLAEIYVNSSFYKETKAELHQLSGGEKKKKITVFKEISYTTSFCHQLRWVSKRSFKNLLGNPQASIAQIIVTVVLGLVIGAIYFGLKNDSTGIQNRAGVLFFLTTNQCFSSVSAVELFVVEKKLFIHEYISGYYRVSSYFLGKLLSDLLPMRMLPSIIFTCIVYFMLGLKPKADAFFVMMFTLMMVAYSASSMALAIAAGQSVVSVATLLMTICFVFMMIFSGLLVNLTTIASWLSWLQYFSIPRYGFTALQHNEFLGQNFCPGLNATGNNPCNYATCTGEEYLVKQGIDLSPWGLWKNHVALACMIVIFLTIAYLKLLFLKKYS
Method in brief: (§1)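 Transporter-overexpressing HEK293 cells were cultured in DMEM with 10% FBS, 1% penicillin/streptomycin and selection antibiotics at 37°C, 5% CO₂. Test compounds were screened at 10 μM and 30 μM, and uptake was quantified as normalised peak areas. For OATP1B1/1B3, uptake was compared with empty-vector cells, and for OATP1B1 also with cells treated with the inhibitor cyclosporine A.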

OATP1B1 [2] = target: T2, OATP1B1 (Homo sapiens, UniProt Q9Y6L6); assay type: cell-based; details: HEK293 OATP1B1 cells
T2 sequence (Q9Y6L6 1-691): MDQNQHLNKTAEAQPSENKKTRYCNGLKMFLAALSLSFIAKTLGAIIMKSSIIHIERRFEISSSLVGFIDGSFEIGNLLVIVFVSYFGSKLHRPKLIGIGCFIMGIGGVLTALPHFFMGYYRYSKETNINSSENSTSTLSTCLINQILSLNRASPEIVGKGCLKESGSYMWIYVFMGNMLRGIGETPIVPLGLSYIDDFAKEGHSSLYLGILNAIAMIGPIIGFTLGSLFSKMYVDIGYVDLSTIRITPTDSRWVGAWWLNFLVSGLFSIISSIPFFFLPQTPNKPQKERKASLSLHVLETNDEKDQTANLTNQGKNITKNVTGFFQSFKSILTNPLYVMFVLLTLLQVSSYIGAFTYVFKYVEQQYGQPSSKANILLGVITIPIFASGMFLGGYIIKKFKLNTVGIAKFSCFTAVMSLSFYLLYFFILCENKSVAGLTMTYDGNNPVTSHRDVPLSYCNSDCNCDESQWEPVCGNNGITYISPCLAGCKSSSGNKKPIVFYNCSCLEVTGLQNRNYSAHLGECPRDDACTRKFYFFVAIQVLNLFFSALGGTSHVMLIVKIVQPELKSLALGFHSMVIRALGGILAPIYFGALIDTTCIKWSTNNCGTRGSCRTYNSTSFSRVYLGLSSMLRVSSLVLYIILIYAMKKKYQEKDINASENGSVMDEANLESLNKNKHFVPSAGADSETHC
Method in brief: as §1

P-gp = P-gp (Homo sapiens, UniProt P08183); test: Inhibitor screening of [3H]digoxin accumulation in HEK293 cells expressing P-gp; assay type: cell-based
P-gp, sequence (P08183 whole entry): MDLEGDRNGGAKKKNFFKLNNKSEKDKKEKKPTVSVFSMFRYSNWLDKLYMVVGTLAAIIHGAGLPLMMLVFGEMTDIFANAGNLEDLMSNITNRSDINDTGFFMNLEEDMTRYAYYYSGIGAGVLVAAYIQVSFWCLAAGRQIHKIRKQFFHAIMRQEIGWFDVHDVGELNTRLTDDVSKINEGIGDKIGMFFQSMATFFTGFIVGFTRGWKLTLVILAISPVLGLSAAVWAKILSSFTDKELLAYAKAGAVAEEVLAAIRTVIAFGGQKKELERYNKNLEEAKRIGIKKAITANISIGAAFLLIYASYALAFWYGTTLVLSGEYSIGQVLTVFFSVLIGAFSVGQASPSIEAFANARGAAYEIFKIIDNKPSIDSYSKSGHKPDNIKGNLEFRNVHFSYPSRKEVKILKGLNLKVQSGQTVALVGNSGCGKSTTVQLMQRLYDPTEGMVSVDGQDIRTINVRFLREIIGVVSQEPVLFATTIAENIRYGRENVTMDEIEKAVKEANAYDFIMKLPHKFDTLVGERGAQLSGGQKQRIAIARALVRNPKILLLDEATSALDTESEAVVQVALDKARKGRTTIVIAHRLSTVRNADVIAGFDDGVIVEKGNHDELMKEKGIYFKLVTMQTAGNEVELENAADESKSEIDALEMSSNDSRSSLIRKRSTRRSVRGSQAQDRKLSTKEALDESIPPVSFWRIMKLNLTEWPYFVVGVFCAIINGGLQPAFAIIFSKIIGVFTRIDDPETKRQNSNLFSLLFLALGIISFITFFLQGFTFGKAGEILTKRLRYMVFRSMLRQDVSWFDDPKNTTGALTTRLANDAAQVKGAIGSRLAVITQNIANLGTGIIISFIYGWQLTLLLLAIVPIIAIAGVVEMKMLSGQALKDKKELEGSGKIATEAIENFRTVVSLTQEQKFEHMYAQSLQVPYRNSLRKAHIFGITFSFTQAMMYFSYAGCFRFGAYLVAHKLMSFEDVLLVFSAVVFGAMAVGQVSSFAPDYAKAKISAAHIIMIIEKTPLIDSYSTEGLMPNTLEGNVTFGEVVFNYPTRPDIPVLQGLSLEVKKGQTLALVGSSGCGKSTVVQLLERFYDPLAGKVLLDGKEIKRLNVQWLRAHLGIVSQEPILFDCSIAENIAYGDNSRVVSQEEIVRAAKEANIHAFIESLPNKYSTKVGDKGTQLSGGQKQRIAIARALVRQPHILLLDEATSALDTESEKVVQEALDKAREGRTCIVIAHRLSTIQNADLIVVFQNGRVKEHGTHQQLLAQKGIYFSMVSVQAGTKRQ
Method in brief: (§2)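 HEK293 lines overexpressing the named transporter were grown in DMEM with 10% FBS, 1% penicillin/streptomycin and line-specific selection antibiotics, at 37°C, humidified, 5% CO₂. Cell-based uptake assays measured inhibition of transporter activity.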

[3] = assay type: in vivo, human; details: for AUC0−24, geometric mean ratio (90% CI) of rosuvastatin + eltrombopag arm to rosuvastatin alone arm / C0 at 0 h / Cmax / AUC(0-t): both, plasma, oral; for AUC(0-t): geometric mean (90% CI); for Effect of eltrombopag administration on plasma concentrations (in words): eltrombopag 75 mg daily for 5 days
OATP1B3 [4] = target: T3, OATP1B3 (Homo sapiens, UniProt Q9NPD5); test: Substrate screening in HEK293 cells expressing OATP1B3; assay type: cell-based
T3 sequence (Q9NPD5 1-702): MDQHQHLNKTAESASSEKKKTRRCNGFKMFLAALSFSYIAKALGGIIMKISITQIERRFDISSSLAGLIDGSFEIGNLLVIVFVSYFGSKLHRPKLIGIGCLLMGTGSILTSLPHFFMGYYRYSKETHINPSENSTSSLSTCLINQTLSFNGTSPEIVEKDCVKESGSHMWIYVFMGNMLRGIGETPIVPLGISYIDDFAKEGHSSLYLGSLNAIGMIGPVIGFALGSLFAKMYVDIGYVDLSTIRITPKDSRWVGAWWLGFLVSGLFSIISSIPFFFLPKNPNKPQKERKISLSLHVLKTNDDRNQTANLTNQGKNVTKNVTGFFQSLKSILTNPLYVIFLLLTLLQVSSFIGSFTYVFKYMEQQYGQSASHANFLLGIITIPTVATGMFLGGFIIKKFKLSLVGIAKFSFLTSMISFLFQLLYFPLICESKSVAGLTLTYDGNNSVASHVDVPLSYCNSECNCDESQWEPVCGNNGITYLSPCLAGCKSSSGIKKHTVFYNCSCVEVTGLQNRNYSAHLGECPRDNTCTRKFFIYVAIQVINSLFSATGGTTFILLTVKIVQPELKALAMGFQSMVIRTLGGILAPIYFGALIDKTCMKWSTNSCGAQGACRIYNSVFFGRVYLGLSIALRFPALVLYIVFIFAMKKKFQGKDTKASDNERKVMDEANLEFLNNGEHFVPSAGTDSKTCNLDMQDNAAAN
Method in brief: as §1

ABCG2 p.Q141K variant = assay type: in vivo, human; details: two p.Q141K (CA) vs nine REF (CC) individuals; T = 0 h
Method in brief: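 Open-label fixed-sequence crossover in 11 healthy non-smoking adults aged 18–64. Single oral rosuvastatin 10 mg given after an overnight fast, with fasting continued 4 h. Heparinised venous plasma was stored at −70°C and analysed by LC–MS. ABCG2 c.421C>A was genotyped blind by PCR and Sanger sequencing. Nine CC and two CA subjects were compared at T = 0 h and by noncompartmental PK, using log-transformed geometric means and unpaired t-tests.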

RFVT2 = target: T4, RFVT2 (Homo sapiens, UniProt Q9HAB3); assay type: cell-based
T4 sequence (Q9HAB3 1-445): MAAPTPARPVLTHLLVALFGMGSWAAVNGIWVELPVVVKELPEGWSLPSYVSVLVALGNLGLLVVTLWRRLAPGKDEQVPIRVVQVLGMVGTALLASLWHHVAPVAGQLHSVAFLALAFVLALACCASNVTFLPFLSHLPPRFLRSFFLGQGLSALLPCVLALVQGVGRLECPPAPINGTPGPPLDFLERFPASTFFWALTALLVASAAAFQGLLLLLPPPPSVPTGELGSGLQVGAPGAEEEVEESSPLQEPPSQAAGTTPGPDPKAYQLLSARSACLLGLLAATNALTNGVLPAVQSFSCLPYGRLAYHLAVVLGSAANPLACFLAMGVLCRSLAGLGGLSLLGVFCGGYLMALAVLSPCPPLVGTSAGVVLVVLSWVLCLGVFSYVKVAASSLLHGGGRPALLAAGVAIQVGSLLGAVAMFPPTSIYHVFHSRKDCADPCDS
Method in brief: as §2

RFVT3 = target: T5, RFVT3 (Homo sapiens, UniProt Q9NQ40); assay type: cell-based
T5 sequence (Q9NQ40 1-469): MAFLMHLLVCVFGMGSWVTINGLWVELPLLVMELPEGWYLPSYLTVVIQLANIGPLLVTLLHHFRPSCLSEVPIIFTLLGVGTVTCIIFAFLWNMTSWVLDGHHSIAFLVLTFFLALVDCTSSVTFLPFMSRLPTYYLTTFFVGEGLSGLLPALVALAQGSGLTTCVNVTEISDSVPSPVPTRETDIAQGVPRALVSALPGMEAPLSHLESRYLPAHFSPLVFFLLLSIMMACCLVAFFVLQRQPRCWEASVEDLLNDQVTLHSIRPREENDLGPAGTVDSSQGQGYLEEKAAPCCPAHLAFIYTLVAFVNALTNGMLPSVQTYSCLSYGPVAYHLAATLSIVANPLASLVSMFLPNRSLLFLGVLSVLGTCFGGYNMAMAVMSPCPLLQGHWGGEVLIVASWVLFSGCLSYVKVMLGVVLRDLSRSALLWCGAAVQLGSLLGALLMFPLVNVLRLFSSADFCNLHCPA
Method in brief: as §2

OATP1B1 [5] = target: T2, OATP1B1; assay type: cell-based
Method in brief: as §2

RFVT1 = target: T6, RFVT1 (Homo sapiens, UniProt Q9NWF4); assay type: cell-based
T6 sequence (Q9NWF4 1-448): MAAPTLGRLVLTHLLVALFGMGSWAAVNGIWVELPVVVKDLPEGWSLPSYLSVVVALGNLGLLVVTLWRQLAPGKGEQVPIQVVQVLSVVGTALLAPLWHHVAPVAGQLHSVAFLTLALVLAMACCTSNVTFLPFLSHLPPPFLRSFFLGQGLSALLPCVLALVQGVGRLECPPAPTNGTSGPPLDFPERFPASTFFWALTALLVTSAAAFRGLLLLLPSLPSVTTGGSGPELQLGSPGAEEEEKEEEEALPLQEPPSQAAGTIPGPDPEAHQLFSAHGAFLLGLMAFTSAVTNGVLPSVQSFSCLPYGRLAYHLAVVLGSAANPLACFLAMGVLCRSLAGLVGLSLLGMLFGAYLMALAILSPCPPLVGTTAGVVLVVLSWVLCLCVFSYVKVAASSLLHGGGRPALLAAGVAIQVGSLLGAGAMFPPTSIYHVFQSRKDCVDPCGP
Method in brief: as §2

BCRP [6] = target: T1, BCRP; assay type: biochemical
hepatic BCRP = details: intravenous ceftriaxone as model; cited from earlier work
OATP1B3 [7] = target: T3, OATP1B3; assay type: cell-based
Method in brief: as §2

[8] = human, 10 mg, AUC0−4, rosuvastatin alone arm
[9] = human, AUC0−4, rosuvastatin + eltrombopag arm

Row | SMILES | Uptake in BCRP-expressing HEK293 cells compared to same cell line with Ko143 (BCRP [1]) | BCRP substrate classification (BCRP [1]) | OATP1B1 substrate classification (OATP1B1 [2]) | Effect on intracellular accumulation of P-gp substrate [3H]digoxin (P-gp) | AUC0−24, geometric mean ratio (90% CI) of rosuvastatin + eltrombopag arm to rosuvastatin alone arm ([3]; human) | C0 at 0 h ([3]; human) | Cmax ([3]; human) | C0 at 0 h ([3]; human, 10 mg) | Cmax ([3]; human, 10 mg) | AUC(0-t) [3, 8] | AUC(0-t) [3, 9] | Effect of eltrombopag administration on plasma concentrations (in words) [3] | AUC0−4, geometric mean ratio (90% CI) of rosuvastatin + eltrombopag arm to rosuvastatin alone arm ([3]; human, in vivo) | Cmax, geometric mean ratio (90% CI) of rosuvastatin + eltrombopag arm to rosuvastatin alone arm ([3]; human, in vivo) | Food effects, fasted (AUC0−4) vs fed (AUC4−8) ([3]; human, in vivo) | OATP1B3 substrate classification (OATP1B3 [4]) | Baseline concentrations, heterozygous p.Q141K vs homozygous reference allele (ABCG2 p.Q141K variant) | also measured
1 | O=C(O)c1c(O)c(Cl)cc(Br)c1O [BCDBA, 3‐bromo‐5‐chloro‐2,6‐dihydroxybenzoic acid] | significantly reduced | BCRP substrates | not substrates | did not affect | 0.95 (0.89–1.02); P = 0.38 | 0.57 ng/mL | 0.7 ng/mL | 0.64 ng/mL | 0.7 ng/mL | 2.13 ng·h/mL | 2.1 ng·h/mL | did not lead to corresponding increases | 0.98 (0.91–1.07); P = 0.78 | 1.01 (0.93–1.09); P = 0.96 | No food effects | not substrates | significantly higher | –
2 | CC1=NN(c2ccc(C)c(C)c2)C(=O)/C1=N\Nc1cccc(-c2cccc(C(=O)O)c2)c1O [Eltrombopag] | – | – | – | – | – | – | – | – | – | – | – | – | – | – | – | – | – | IC50 (RFVT2): 28.2 ± 15.7 µM; IC50 (RFVT3): 26.3 ± 34 µM; IC50 (OATP1B1 [5]): 1.4 ± 1.2 µM; IC50 (RFVT1): 44.7 ± 18.3 µM; IC50 (BCRP [6]): 4.9 ± 0.6 µM; Inhibition of hepatic BCRP (hepatic BCRP): does not inhibit; IC50 (OATP1B3 [7]): 4 ± 3.1 µM
3 | O=C(O)c1c(O)c(Cl)cc(Cl)c1O [DCDBA, 3,5‐dichloro‐2,6‐dihydroxybenzoic acid] | significantly reduced | BCRP substrates | not substrates | did not affect | 1.03 (0.97–1.10); P = 0.39 | 0.8 ng/mL | 0.98 ng/mL | 0.73 ng/mL | 1.03 ng/mL | 3.02 ng·h/mL | 2.97 ng·h/mL | did not lead to corresponding increases | 0.98 (0.93–1.04); P = 0.72 | 0.95 (0.85–1.06); P = 0.49 | No food effects | not substrates | not statistically significant | AUC(0-t) ([3]; human, 10 mg, AUC0−24, rosuvastatin alone arm): 18.6 ng·h/mL; AUC(0-t) ([3]; human, AUC0−24, rosuvastatin + eltrombopag arm): 19.2 ng·h/mL; C0, geometric mean ratio (90% CI) of rosuvastatin + eltrombopag arm to rosuvastatin alone arm ([3]; human, in vivo): 1.10 (1.00–1.21); P = 0.07
